{"source": "paper PMC13031150", "about": "(Acta Pharmaceutica Sinica. B, 2025)", "key": {"[1]": {"system": "KBM5-T315I cells", "test": "LDH / lactate production", "type": "cell-based, human", "conditions": "NG52 6.25–50 μmol/L, 24 h"}, "[2]": {"system": "BCR-ABL", "test": "BCR-ABL protein level by Western blot", "type": "cell-based, human", "conditions": "KBM5-T315I, NG52 0–50 μmol/L, 24 h, dose-dependent"}, "[3]": {"system": "VCP phosphorylation in KBM5-T315I cells", "test": "VCP phosphorylation in cells", "type": "cell-based, human", "conditions": "50 μmol/L NG52, 24 h", "procedure,_shortened": "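KBM5-T315I cells were treated 24 h with test compound. Lysates were immunoprecipitated with anti-VCP antibody and immunoblotted with a pan-phospho-Ser/Thr antibody.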"}, "[4]": {"system": "KBM5-T315I cells", "test": "CCK-8 cell viability assay, including SynergyFinder synergy analysis", "type": "cell-based, human", "procedure,_shortened": "(§1)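 Viability was read by CCK-8. […] A second test compound, 0–80 μmol/L alone or with a TKI, was given for 12 h. δ-scores came from SynergyFinder: >10 synergy, <−10 antagonism. SEM, n = 3.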"}, "[5]": {"system": "KBM5-T315I cells", "test": "Autophagy readouts", "type": "cell-based, human"}, "[6]": {"system": "KBM5 cells", "test": "CCK-8 cell viability assay, including SynergyFinder synergy analysis", "type": "cell-based, human", "conditions": "NG52 combined with imatinib, KBM5, 24 h, CCK-8, SynergyFinder", "procedure,_shortened": "as §1"}, "[7]": {"system": "VCP-KD-KBM5-T315I cells", "test": "CCK-8 cell viability with synergy analysis in VCP-knockdown cells", "type": "cell-based, human", "conditions": "NG52 combined with imatinib, 24 h", "procedure,_shortened": "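Viability was read by CCK-8, and δ-scores were computed in SynergyFinder (>10 synergy, <−10 antagonism).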"}, "[8]": {"system": "KBM5-T315I xenograft", "test": "Subcutaneous KBM5-T315I xenograft in NOD/SCID mice", "type": "in vivo, mouse", "conditions": "CPU-216 20 mg/kg, NG52 100 mg/kg"}, "[9]": {"system": "KBM5-T315I cells-bearing NOD/SCID mice", "test": "Tail-vein KBM5-T315I leukemia model in NOD/SCID mice", "type": "in vivo, mouse", "conditions": "single agent: imatinib 100 mg/kg, CPU-216 20 mg/kg", "procedure,_shortened": "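Female NOD/SCID mice aged 4–6 weeks received sublethal irradiation (1.8 Gy), then KBM5-T315I cells by tail vein within 24 h. After 7 days of engraftment, dosing was on alternate days for 4 weeks, with saline as vehicle. Peripheral-blood human CD45⁺ cells were measured by flow cytometry, along with spleen weight and Kaplan–Meier survival. SEM, n ≥ 3.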"}, "[10]": {"system": "KBM5-T315I-PGK1-KD, PGK1-OE and PGK1-T378P cells", "test": "CCK-8 cell viability in PGK1-modified KBM5-T315I cells", "type": "cell-based, human", "conditions": "KBM5-T315I-PGK1-KD versus KBM5-T315I, 24 h", "procedure,_shortened": "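KBM5-T315I lines were empty-vector (NC), PGK1-overexpressing (OE), shPGK1 knockdown (KD), or KD re-transfected with PGK1-WT or PGK1-T378P cDNA. […] WT, OE, KD and T378P cells received test compound 0–80 μmol/L for […]. Viability was read by CCK-8; SEM, n = 3.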"}, "[11]": {"conditions": "KBM5-T315I, Western blot, NG52 dose-dependent, CPU-216 0–6 μmol/L, 0–12 h"}}, "data": [{"smiles": "CC(C)n1cnc2c(Nc3cccc(Cl)c3)nc(NCCO)nc21", "note": "[NG52]", "values": [{"measurement": "Effect on LDH levels", "setting": "[1]", "value": "no significant effect"}, {"measurement": "BCR-ABL expression", "setting": "[2]", "value": "reduced"}, {"measurement": "VCP phosphorylation levels", "setting": "[3]", "value": "reduction"}, {"measurement": "Inhibitory effect on cell viability, KBM5-T315I versus KBM5", "setting": "[4]; 0–400 μmol/L, 24 h, CCK-8", "value": "better inhibitory effect on KBM5-T315I"}, {"measurement": "Synergy score", "setting": "[4]; NG52 combined with imatinib, KBM5-T315I pretreated with 3 μmol/L PKM2-IN-1", "value": 15.16}, {"measurement": "Synergy score (δ-score)", "setting": "[4]; NG52 combined with imatinib, NC (empty vector control) KBM5-T315I cells, 24 h", "value": 15.66}, {"measurement": "Synergy score (δ-score)", "setting": "[4]; NG52 combined with ponatinib, KBM5-T315I, 24 h, CCK-8, SynergyFinder", "value": 10.11}, {"measurement": "Formation of LC3 puncta", "setting": "[5]; KBM5-T315I transfected with GFP-LC3B", "value": "promote"}, {"measurement": "Beclin 1 ubiquitination", "setting": "[5]; KBM5-T315I, NG52 50 μmol/L with 10 μmol/L MG132, 24 h", "value": "decreased"}, {"measurement": "Beclin 1 expression and LC3B-II/LC3B-I ratio", "setting": "[5]; [11]", "value": "increased"}, {"measurement": "SQSTM1 expression", "setting": "[5]; [11]", "value": "reducing"}, {"measurement": "Autophagic vesicles (transmission electron microscopy)", "setting": "[5]; KBM5-T315I, NG52 50 μmol/L, CPU-216 6 μmol/L", "value": "marked increase"}, {"measurement": "Synergy score (δ-score)", "setting": "[6]", "value": "−7.32"}, {"measurement": "Synergy score (δ-score)", "setting": "[7]", "value": 7.57}, {"measurement": "LC3B-II expression in tumor (immunofluorescence)", "setting": "[8]; imatinib 100 mg/kg", "value": "increased"}, {"measurement": "SQSTM1 expression in tumor (immunofluorescence)", "setting": "[8]; imatinib 100 mg/kg", "value": "decreased"}, {"measurement": "Tumor proliferation (Ki-67 staining)", "setting": "[8]; imatinib 100 mg/kg", "value": "significantly reduced"}, {"measurement": "Tumor volume", "setting": "[8]; intragastric every 48 h, 21 days", "value": "reduce"}]}, {"smiles": "CC1=C(CSC(=S)N2CCCCC2)C(=O)c2ccccc2C1=O", "note": "[PKM2-IN-1]", "values": [{"measurement": "Effect on proliferation", "setting": "[4]; 3 μmol/L, 24 h, CCK-8, KBM5-T315I", "value": "did not affect"}, {"measurement": "Synergy score", "setting": "[4]; PKM2-IN-1 combined with imatinib, KBM5-T315I", "value": "−4.49"}]}, {"smiles": "Cc1ccc(NC(=O)c2ccc(CN3CCN(C)CC3)cc2)cc1Nc1nccc(-c2cccnc2)n1", "note": "[imatinib]", "values": [{"measurement": "Reduction of proportion of cells in the blood (HuCD45)", "setting": "[9]", "value": "less pronounced"}, {"measurement": "Splenomegaly", "setting": "[9]", "value": "alleviated"}, {"measurement": "Sensitivity of PGK1-knockdown cells to the TKI", "setting": "[10]", "value": "increased sensitivity"}]}, {"smiles": "Cc1ccc(C(=O)Nc2ccc(CN3CCN(C)CC3)c(C(F)(F)F)c2)cc1C#Cc1cnc2cccnn12", "note": "[ponatinib]", "values": [{"measurement": "Sensitivity of PGK1-knockdown cells to the TKI", "setting": "[10]", "value": "increased sensitivity"}]}]}
